Bioassay records (PubChem BioAssay)
A selection: hits, their analogues and other compounds. The true share with any hit is near 1.3%.
proCasp3 act = activators of human procaspase-3. AID 463141. P42574. recombinant procaspase-3 D3A, Ac-DEVD-pNA absorbance 405 nm. 330,000 tested, 0.11% active. activation, % at 8.5 µM;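 active means activation above the mean of all tested compounds plus 3 SD, cut at about 21% in these data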;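 further: 0% = DMSO alone and 100% = DMSO wells spiked with extra 5 µM PC-3 D3A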
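Assay system: Autoprocessing-dead procaspase-3 D3A mutant enzyme; also added: Ac-DEVD-pNA; doses: one concentration, 8.5 µM nominal, 0.8% DMSO; times: 1 h compound preincubation, 2 h substrate hydrolysis at 25 °C; technique: 405 nm absorbance of p-nitroaniline, reads at 0 and 120 min; measure: % activation between DMSO and enzyme-spiked controls; repeats: single replicate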
GASC-1 inh = human JMJD2C demethylase inhibition; inhibition, % at 2.35 µM; AID 2099; GST-JMJD2C(1-420) H3K9me3 demethylation, DELFIA europium; 330,000 tested, 0.069% active; Q9H3R0;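 active means more than half of a compound's replicate wells show inhibition beyond 50%, single wells judged on their own value; inconclusive means some, but no more than half, of replicates pass 50% inhibition; inactive means no replicate passes 50% inhibition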;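 further: signal counts dimethyl H3K9 product captured on neutravidin plate; 0% = median of DMSO wells and 100% = 0.3 times that DMSO median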
VLA-4 inh = inhibition in a human VLA-4 binding assay. P13612. VLA-4 expressing cells, ligand binding flow cytometry. inhibition, % (about 7 µM as worked out from the volumes in the protocol). 330,000 tested, 0.2% active. AID 2557; in the data active means inhibition above about 50%
proCasp7 act = activates human procaspase-7, counter-screen for procaspase-3 activators. P55210. recombinant procaspase-7, Ac-DEVD-pNA absorbance 405 nm; D23A/D198A/D206A triple mutant, cannot self-cleave; scale: DMSO 0, 5 µM enzyme 100. activation, % at 8.5 µM. 330,000 tested, 0.093% active;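 active means percent activation above the screen-wide mean plus 3 SD, cut at about 25% in these data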
Target sequence (P55210 whole entry D23A/D198A/D206A): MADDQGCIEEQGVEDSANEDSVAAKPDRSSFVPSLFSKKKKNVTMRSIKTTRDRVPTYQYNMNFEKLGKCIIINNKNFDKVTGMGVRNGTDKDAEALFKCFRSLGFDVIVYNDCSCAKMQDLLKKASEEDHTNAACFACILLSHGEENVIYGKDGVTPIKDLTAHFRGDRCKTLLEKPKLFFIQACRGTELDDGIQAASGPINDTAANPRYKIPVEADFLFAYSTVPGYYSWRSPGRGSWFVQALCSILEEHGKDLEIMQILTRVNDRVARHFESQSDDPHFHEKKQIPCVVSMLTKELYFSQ
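Material: Procaspase-7 triple mutant (PC-7 D3A) | Quantity: 2 µM procaspase-7 mutant as dispensed | Reagent: DEVD-pNA substrate | Times: 1 h preincubation, 2 h reaction | Technique: 405 nm absorbance of p-nitroaniline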
GRK2 aptamer HTS = blocks RNA aptamer binding to human GRK2; P25098; bead flow cytometry, FAM-aptamer displacement from GRK2; inhibition of aptamer binding, % at 10 µM; 330,000 tested, 0.59% active; AID 488847;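 active means inhibition of aptamer binding above 40%, roughly 3 SD of noise, on plates passing a quality check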;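 further: median bead fluorescence of bound FAM aptamer so fluorescent compounds give negative values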
Hep lipid drop = hepatic lipid droplet formation modulation. inhibition, % at 6.5 µM. 240,000 tested, 0.4% active. AML12 mouse hepatocytes, oleate lipid droplets, BODIPY imaging;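 active means lipid droplet intensity inhibited by at least 50%, with more than 500 cells counted; inconclusive means wells with under 300 cells, treated as cytotoxic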
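Test system: AML12 mouse liver cells; schedule: overnight exposure; technique: high-content imaging of BODIPY-stained droplets and DAPI nuclei; read-out: % inhibition of corrected integrated BODIPY droplet signal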
GRK2 inh confirm = confirmation of human GRK2 inhibitors displacing RNA aptamer; shares compounds with GRK2 aptamer HTS; bead-bound GRK2, FAM-aptamer displacement, flow cytometry; aptamer displacement, % at 10 µM; 2,000 tested, 4% active; AID 504451;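 active means aptamer displacement above 40%, near three times the noise of non-fluorescent compounds, on plates passing quality checks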;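 further: negative values mostly reflect intrinsic compound fluorescence rather than true enhancement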
FAM quench CP1 = counter-screen for GRK2 aptamer inhibitors: fluorescent aptamer quenchers; shares compounds with GRK2 aptamer HTS; Carboxyfluorescein RNA aptamer on beads, flow cytometry quenching; active compounds read low; fluorescence response (% of DMSO), % at 10 µM; AID 504580; 2,000 tested, under 10 active;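 active means compounds that quench the bead-bound fluorescent RNA probe, cutting fluorescence to under half of the solvent control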;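 further: counterscreen run without GRK2 so only probe quenching by compound is measured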
The depositor's hits bear a star.

Results for COC(=O)Nc1ccc(S(=O)(=O)N2CCN(c3ccc(F)cc3)CC2)cc1 ?
proCasp3 act: -3.8; GASC-1 inh: 10.6; VLA-4 inh: 8.2; proCasp7 act: -11.0; GRK2 aptamer HTS: 50.0*; Hep lipid drop: -7.5; GRK2 inh confirm: -0.4; FAM quench CP1: 96.5

Results for Cc1nc2ccccc2c(=O)n1/N=C/c1ccncc1 ?
proCasp3 act: -4.7; GASC-1 inh: -1.3; VLA-4 inh: -1.3; proCasp7 act: -5.7; GRK2 aptamer HTS: 83.0*; Hep lipid drop: -3.4; GRK2 inh confirm: -2.9; FAM quench CP1: 102.3

What do the screens show for `O=C(O)c1ccc(CSc2nnc(-c3ccc(Cl)cc3)o2)cc1`?
proCasp3 act: -2.6; GASC-1 inh: 10.4; VLA-4 inh: 5.2; proCasp7 act: 3.9; GRK2 aptamer HTS: 3.0; Hep lipid drop: 1.3

How did CCOC(=O)C1(CCCc2ccccc2)CCN(Cc2nccn2CC)CC1 do in these assays?
proCasp3 act: 1.9; GASC-1 inh: -14.9; VLA-4 inh: 17.2; proCasp7 act: -0.4; GRK2 aptamer HTS: 0.0; Hep lipid drop: 2.0

What do the screens show for `O=C(OC1CCCCC1)c1ccc2c(c1)C1C=CCC1C(C(=O)O)N2` (stereo unspecified)?
Hep lipid drop: -2.8

What do the screens show for `CCOC(=O)c1c(C)n2c3c(cc(C)cc13)CCC2`?
proCasp3 act: -2.4; GASC-1 inh: -1.8; VLA-4 inh: 30.3; proCasp7 act: -3.0; GRK2 aptamer HTS: 86.0*; Hep lipid drop: -2.5; GRK2 inh confirm: -2.0; FAM quench CP1: 92.3

What do the screens show for `COc1ccc(C(=O)O)cc1S(=O)(=O)Nc1cc(Cl)ccc1N1CCOCC1`?
proCasp3 act: -1.3; VLA-4 inh: 4.7; proCasp7 act: 6.4; GRK2 aptamer HTS: 0.0

What do the screens show for `Cc1cc(=O)n2nc(N3CCC(C(=O)NCc4cccc(Br)c4)CC3)sc2n1`?
proCasp3 act: 8.1; GASC-1 inh: 4.3; VLA-4 inh: -10.7; proCasp7 act: -1.1; GRK2 aptamer HTS: 0.0; Hep lipid drop: 10.5

Results for CC(=O)Nc1ccc2nc3c(=O)n(C)c(=O)n(C)c3nc2c1 ?
proCasp3 act: -6.4; GASC-1 inh: -11.6; VLA-4 inh: -6.8; proCasp7 act: 0.0; GRK2 aptamer HTS: 42.0*; Hep lipid drop: 11.2; GRK2 inh confirm: 19.7; FAM quench CP1: 78.3

How did COc1ccc(NC(=O)c2ccccc2NC(=O)COc2ccccc2)cc1 do in these assays?
proCasp3 act: 0.2; GASC-1 inh: -5.1; VLA-4 inh: 24.8; proCasp7 act: 0.3; GRK2 aptamer HTS: 0.0; Hep lipid drop: -14.7

How did CCCN1CCN(C(=O)c2noc3c2COc2ccc(C)cc2-3)CC1 do in these assays?
proCasp3 act: -7.6; GASC-1 inh: 14.0; VLA-4 inh: -6.7; proCasp7 act: 1.9; GRK2 aptamer HTS: 59.0*; Hep lipid drop: -2.0; GRK2 inh confirm: -1.5; FAM quench CP1: 98.3

What do the screens show for `COc1ccc(NC(=S)NNc2ccc(S(=O)(=O)Nc3ccccc3C(=O)O)cc2[N+](=O)[O-])cc1`?
proCasp3 act: -7.1; GASC-1 inh: 4.4; VLA-4 inh: -5.2; proCasp7 act: -29.3; GRK2 aptamer HTS: 48.0*; Hep lipid drop: 6.6; GRK2 inh confirm: 4.3; FAM quench CP1: 99.0

Results for COc1cc(C)c2c(c1C=O)Oc1c(c(C)c(O)c3c1C(O)OC3=O)OC2=O (stereo unspecified) ?
proCasp3 act: -12.8; GASC-1 inh: 4.7; VLA-4 inh: -6.5; proCasp7 act: -12.8; GRK2 aptamer HTS: 66.0*; Hep lipid drop: 13.7; GRK2 inh confirm: 14.1; FAM quench CP1: 92.3
